GASC-1 inh: human JMJD2C demethylase inhibition | GST-JMJD2C(1-420) H3K9me3 demethylation, DELFIA europium | inhibition, % at 2.35 µM | 330,000 compounds, 0.069% hits | AID 2099;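 active means more than half of a compound's replicate wells show inhibition beyond 50%, single wells judged on their own value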;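 further: signal counts dimethyl H3K9 product captured on neutravidin plate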
Target sequence (Q9H3R0 1-420 limits assumed): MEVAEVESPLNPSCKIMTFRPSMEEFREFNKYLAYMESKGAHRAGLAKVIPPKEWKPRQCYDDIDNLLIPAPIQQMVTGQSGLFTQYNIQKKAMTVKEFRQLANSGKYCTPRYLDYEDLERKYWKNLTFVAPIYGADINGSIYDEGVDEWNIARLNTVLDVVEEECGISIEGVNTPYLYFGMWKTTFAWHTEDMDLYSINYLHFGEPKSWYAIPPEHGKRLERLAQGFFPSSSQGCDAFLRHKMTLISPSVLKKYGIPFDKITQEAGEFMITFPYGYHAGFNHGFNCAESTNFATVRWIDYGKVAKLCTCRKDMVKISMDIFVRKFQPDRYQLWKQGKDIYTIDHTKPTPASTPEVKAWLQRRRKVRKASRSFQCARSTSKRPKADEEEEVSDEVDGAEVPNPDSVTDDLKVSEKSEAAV
T cell HTS: T cell immune modulation candidate; 2C CD8+ T cell-vesicle binding, flow cytometry; hits give low values; response (vesicle binding), % at 7 µM; 330,000 compounds, 0.068% hits;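 active means response, share of CD8 T cells binding vesicles, and their 90th percentile fluorescence all below set limits, cut at about 80% in these data, passing the limit was not always enough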;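 further: values below 100% mean blocked vesicle binding to the CD8+ T cells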
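Benchmarks: naked versus QL9-loaded vesicles / Assay system: purified 2C TCR transgenic mouse naive CD8+ T cells / Technique: high-throughput flow cytometry with anti-B7-1 and anti-CD8 staining / Timing: Cell–vesicle co-incubation 1.5 h at 37 °C, staining 20 min on ice / Read-out: percent CD8+ FL2 mean versus row control / Probe or stimulus: QL9-loaded Drosophila micro-vesicles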
HIF activator: HIF pathway transcriptional activation; U2OS HRE-luciferase reporter, luminescence; normalized: DMSO 0%, desferrioxamine 100%; 300,000 compounds, 0.32% hits; activation, % at 7.5 µM (by protocol);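 active means mean activation of at least 10% of the iron chelator positive control signal, with at least half of replicates also reaching 10%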
Mot1-301 SUMO: blocks SUMOylation pathway, rescuing yeast Mot1-301 growth; 320,000 compounds, 1% hits; growth rescue, % at 18.8 µM; S. cerevisiae Mot1-301 growth rescue, ATP luminescence, 38.5C; percent above DMSO median, 100 means doubled;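 active means every valid replicate shows activation above 250% relative to neutral control wells; inactive means the rest, any valid replicate at or below 250%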
Mot1 SUMO dose: inhibits SUMO pathway, affecting Mot1-301 yeast growth. shares compounds with Mot1-301 SUMO. S. cerevisiae Mot1-301 galactose growth, ATP luminescence, 24 h; -100 = growth of slx-deleted rescue strain. growth activity, percent, % at 42 µM. 2,300 tested, under 10 active;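 active means Signal drops as the depositor expects, and the fitted half-maximal dose is no more than ten times the top valid tested dose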;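 further: more negative values mean stronger growth rescue toward the control strain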
Large screens that a line does not name were inactive (follow-up assays come after a bar, where shown). This is a sample that favours compounds with a hit; in the whole collection about 1.4% have one here.

Cc1ccc(NC(=S)NCc2cccs2)cc1	none
CC(C)CCOCc1nc2sc3c(c2c(=O)[nH]1)CCC(C)C3 (centres undefined)	Mot1-301 SUMO 593.2 | Mot1 SUMO dose inactive
CC1CCN(CCCCOc2ccc(Cl)cc2)CC1	Mot1-301 SUMO 427 | Mot1 SUMO dose inactive
Cc1nc(-c2cccc(S(=O)(=O)N3CCOCC3)c2)cs1	Mot1-301 SUMO 730 (no result: T cell HTS) | Mot1 SUMO dose inactive
COc1ccc(N(C(=O)c2ccncc2)S(=O)(=O)c2ccccc2)cc1	none
COc1ccc(CNC(=O)c2cc(=O)c3cc(C)cc(C)c3o2)cc1	Mot1-301 SUMO active (no result: T cell HTS) | Mot1 SUMO dose inactive
Cc1nc(-c2cccc(S(=O)(=O)N3CC(C)OC(C)C3)c2)cs1 (centres undefined)	none
CC(=O)c1cccc(OCc2cc(C(=O)NCc3nc(C)c(C)s3)no2)c1	none
O=C(OCCCCOC(=O)c1ccccc1)c1ccccc1	Mot1-301 SUMO 528.8 | Mot1 SUMO dose inactive
COc1cc(C(=O)NCCC2=CCCCC2)cc(OC)c1OC	Mot1-301 SUMO 807 | Mot1 SUMO dose inactive
CCc1ccc(C(=O)Nc2cc(S(=O)(=O)N3CCOCC3)ccc2N2CCOCC2)cc1	none (no result: HIF activator)
CC(C)NC(=O)COc1ccc(S(=O)(=O)N(C)Cc2ccccc2)cc1	Mot1-301 SUMO 363 | Mot1 SUMO dose inactive
COc1ccc(/C=N/NC(=O)CCn2cnc3ccccc32)cc1	none
Cn1c(-c2sc3cc(C(F)(F)F)cnc3c2-c2cccs2)n[nH]c1=S	Mot1-301 SUMO active | Mot1 SUMO dose inactive
COc1ccc(S(=O)(=O)N2CCN(c3ccc(F)cc3)CC2)cc1C(=O)N1CCOCC1	Mot1-301 SUMO 432 | Mot1 SUMO dose inactive
C/C(=N/NC(=O)c1ccncc1)c1ccc(NC(=O)c2ccccc2)cc1	none
Cc1cc(Nc2nc3c(c(=O)n(C)c(=O)n3C)n2C)n(-c2ccc(Cl)cc2)n1	Mot1-301 SUMO active | Mot1 SUMO dose inactive
Cc1nnc(NC(=O)c2cccc(S(=O)(=O)N3CCOCC3)c2)s1	none
O=C(NCc1nc(-c2ccccc2)no1)c1cccs1	Mot1-301 SUMO 499.4 | Mot1 SUMO dose inactive
Cc1cccc(CC(C)NC(=O)CCc2nnc(-c3ccccc3)o2)n1 (centres undefined)	none
CC(C)(C)c1ccc(C(=O)Nc2ccc(C(=O)NCc3cccnc3)cc2)cc1	none
CC1=C(C(=O)OCc2ccccc2)C(c2cccc(F)c2)NC(=O)N1 (centres undefined)	Mot1-301 SUMO 611.2 | Mot1 SUMO dose inactive
CC1CN(C(=O)c2cc([N+](=O)[O-])cc([N+](=O)[O-])c2)CC(C)O1 (centres undefined)	Mot1-301 SUMO active | Mot1 SUMO dose inactive
CCOC(=O)c1cccc(NC(=O)C2CCCN(S(=O)(=O)c3c(C)n[nH]c3C)C2)c1 (centres undefined)	Mot1-301 SUMO 458.3 | Mot1 SUMO dose inactive
N#CC1=C(N)Nc2ncnn2C1c1ccc([N+](=O)[O-])cc1 (centres undefined)	Mot1-301 SUMO 599 | Mot1 SUMO dose inactive
CC(C)(C)C(=O)Nc1ccc(C(=O)NCc2cccnc2)cc1	Mot1-301 SUMO 430 | Mot1 SUMO dose inactive
CCc1cc2cc(C)cc(C)c2[nH]c1=S	none (no result: Mot1-301 SUMO)
COc1ccc(CCNC(=O)c2c(O)c3c([nH]c2=O)CCCC3)cc1OC	none (no result: GASC-1 inh, HIF activator)
COc1cc([N+](=O)[O-])ccc1NC(=O)CCS(=O)(=O)c1ccc2c(c1)n(C)c(=O)c(=O)n2C	none
O=C(Cn1nnc2ccccc21)N/N=C\c1cccs1	none
COC(=O)CNC(=O)CSc1ccccn1	Mot1-301 SUMO active | Mot1 SUMO dose inactive
Cc1cccc(CSc2ccc(-c3ccco3)nn2)c1	Mot1-301 SUMO 667.5 | Mot1 SUMO dose inactive
CCOc1ccc(NS(=O)(=O)c2ccc(C(=O)NCc3cccnc3)cc2)cc1	Mot1-301 SUMO 449 | Mot1 SUMO dose inactive
CNc1csc(C)c(C)c1=O	Mot1-301 SUMO 448 | Mot1 SUMO dose inactive
COc1ccc(CCNC(=O)CC2C(=O)NCCN2CC(C)(C)C)cc1 (centres undefined)	Mot1-301 SUMO 770 | Mot1 SUMO dose inactive
N#CC1(NC(=O)CN2C(=O)NC(c3ccccc3)(c3ccccc3)C2=O)CCCC1	none (no result: HIF activator)
O=C(CCCn1cnc([N+](=O)[O-])n1)Nc1cccc2ccccc12	Mot1-301 SUMO 408.2 | Mot1 SUMO dose inactive
CC(/C=N/NC(=O)c1nnn(-c2nonc2N)c1CN1CCCCC1)c1ccccc1 (centres undefined)	none
CCOC(=O)c1[nH]c2ccc(Br)cc2c1NC(=O)CCN1CCOCC1	Mot1-301 SUMO 413.1 | Mot1 SUMO dose inactive
CC(=O)c1ccc(NC(=O)C(C)N2CCN(C/C=C/c3ccccc3)CC2)cc1 (centres undefined)	none
O=C(CSc1ncn[nH]1)c1cc2ccccc2o1	none
O=C(NC1CCCCC1)c1ccc2snnc2c1	Mot1-301 SUMO 528.9 | Mot1 SUMO dose inactive
Cc1cccc(C(=O)OCC(=O)c2csc(N3CCCCC3)n2)c1[N+](=O)[O-]	none (no result: HIF activator)
Cc1cc(C)c2cc(C)c3nnc(SCC(=O)NCc4ccc5c(c4)OCO5)n3c2c1	Mot1-301 SUMO 621 | Mot1 SUMO dose inactive
O=C1c2ccccc2S(=O)(=O)N1Cc1cc(=O)n2ccsc2n1	Mot1-301 SUMO 383.4 | Mot1 SUMO dose inactive
CCOC(=O)c1ccc(CNC(=O)C2CCCCC2C(=O)OCC(F)(F)F)o1 (centres undefined)	Mot1-301 SUMO active | Mot1 SUMO dose inactive
COC(=O)c1cc(Cl)c(NC(=O)c2ccc(C(C)(C)C)cc2)cc1OC	none
Cc1cc(C)c(NC(=O)c2ccc3c(c2)CCN3S(C)(=O)=O)c(C)c1	none
Cc1ccnc(NC(=O)CCN2C(=O)c3ccccc3S2(=O)=O)n1	none (no result: T cell HTS, Mot1-301 SUMO)
O=C(NCc1nc(-c2ccc(C(F)(F)F)cc2)no1)c1cccs1	none
N#Cc1c(NC(=O)c2ccc([N+](=O)[O-])o2)sc2c1CCC2	Mot1-301 SUMO 466 | Mot1 SUMO dose inactive
COc1ccc(CC(=O)NCCN2CCOCC2)cc1	Mot1-301 SUMO 395 | Mot1 SUMO dose inactive
CN(C(=O)COC(=O)c1ccc(S(=O)(=O)N2CCOCC2)cc1)c1ccccc1	none (no result: HIF activator)
Cc1nn(-c2ccccc2)c(C)c1/C=C/C(=O)OCC(=O)Nc1ccc(S(N)(=O)=O)cc1	none (no result: HIF activator)
CN(C)C(=O)CSc1nc2ccc(N3C(=O)c4ccccc4C3=O)cc2s1	Mot1-301 SUMO 561.8 | Mot1 SUMO dose inactive
CCc1nc(CNC(=O)C2CCC(=O)N(Cc3ccccc3F)C2)no1 (centres undefined)	none (no result: T cell HTS, Mot1-301 SUMO)
COc1ccc2cc3c(N)nn(C(=O)c4ccccc4Cl)c3nc2c1	Mot1-301 SUMO 500.6 | Mot1 SUMO dose inactive
O=C(NCc1ccccc1Cl)C(=O)c1cn(CC(=O)N2CCOCC2)c2ccccc12	none
Nc1nnc(COc2ccc(Br)cc2Br)s1	Mot1-301 SUMO active (no result: T cell HTS, HIF activator) | Mot1 SUMO dose inactive
C=CCNC(=O)c1sccc1Oc1ccc(F)cc1[N+](=O)[O-]	none

From PubChem
